From ChEMBL document CHEMBL1140058, “Synthesis of new sulfonyl pyrrolidine derivatives as matrix metalloproteinase inhibitors” (Bioorg Med Chem, 2008)
pIC50: −log10 of the molar value.

How the values were obtained:
Aminopeptidase N = Aminopeptidase N (Homo sapiens, UniProt P15144); experiment: Inhibition of APN by spectrophotometric assay
Method in brief: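 Enzyme and compound preincubated 30 min at 37 °C in 50 mM sodium phosphate buffer, pH 7.2. L-leucine p-nitroanilide substrate was then added for a further 60 min at 37 °C, and absorbance was read at 405 nm. The no-compound well was taken as 100% and the enzyme-only well as blank. Inhibition % = (OD100% − ODcompound)/(OD100% − ODblank) × 100.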

[1] = molecular target: 72 kDa type IV collagenase (Homo sapiens, UniProt P08253); experiment: Inhibition of MMP2 by microtiter plate fluorimetric assay; details: in the assay text read “spectrophotometric” for “fluorimetric”
Chain of 72 kDa type IV collagenase (P08253 whole entry): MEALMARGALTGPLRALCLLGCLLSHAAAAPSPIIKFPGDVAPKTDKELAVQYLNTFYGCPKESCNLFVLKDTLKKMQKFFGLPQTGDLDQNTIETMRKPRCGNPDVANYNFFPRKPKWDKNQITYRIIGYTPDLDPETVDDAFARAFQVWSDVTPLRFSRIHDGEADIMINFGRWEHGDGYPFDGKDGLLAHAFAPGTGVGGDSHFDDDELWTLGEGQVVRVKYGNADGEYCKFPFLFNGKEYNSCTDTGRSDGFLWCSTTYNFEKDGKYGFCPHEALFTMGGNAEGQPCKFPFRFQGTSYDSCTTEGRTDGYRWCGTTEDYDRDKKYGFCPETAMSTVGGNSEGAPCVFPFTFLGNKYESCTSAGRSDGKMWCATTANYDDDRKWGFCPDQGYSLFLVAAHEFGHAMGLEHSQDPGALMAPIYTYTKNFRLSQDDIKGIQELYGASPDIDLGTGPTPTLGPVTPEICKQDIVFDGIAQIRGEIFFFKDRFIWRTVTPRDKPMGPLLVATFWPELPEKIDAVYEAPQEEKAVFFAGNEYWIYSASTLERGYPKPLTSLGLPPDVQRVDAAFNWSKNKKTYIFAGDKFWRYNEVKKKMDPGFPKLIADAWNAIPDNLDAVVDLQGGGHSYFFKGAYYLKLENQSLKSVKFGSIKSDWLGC
Method in brief: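 Enzyme and compound preincubated 30 min at 37 °C in 50 mM sodium borate buffer, pH 8.5. Substrate was added for a further 60 min at 37 °C, then 0.03% picrylsulfonic acid for 20 min at room temperature. Absorbance was read at 450 nm. The no-compound well was taken as 100% and the enzyme-only well as blank. Inhibition % = (OD100% − ODcompound)/(OD100% − ODblank) × 100.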

Chain of Aminopeptidase N (P15144 whole entry): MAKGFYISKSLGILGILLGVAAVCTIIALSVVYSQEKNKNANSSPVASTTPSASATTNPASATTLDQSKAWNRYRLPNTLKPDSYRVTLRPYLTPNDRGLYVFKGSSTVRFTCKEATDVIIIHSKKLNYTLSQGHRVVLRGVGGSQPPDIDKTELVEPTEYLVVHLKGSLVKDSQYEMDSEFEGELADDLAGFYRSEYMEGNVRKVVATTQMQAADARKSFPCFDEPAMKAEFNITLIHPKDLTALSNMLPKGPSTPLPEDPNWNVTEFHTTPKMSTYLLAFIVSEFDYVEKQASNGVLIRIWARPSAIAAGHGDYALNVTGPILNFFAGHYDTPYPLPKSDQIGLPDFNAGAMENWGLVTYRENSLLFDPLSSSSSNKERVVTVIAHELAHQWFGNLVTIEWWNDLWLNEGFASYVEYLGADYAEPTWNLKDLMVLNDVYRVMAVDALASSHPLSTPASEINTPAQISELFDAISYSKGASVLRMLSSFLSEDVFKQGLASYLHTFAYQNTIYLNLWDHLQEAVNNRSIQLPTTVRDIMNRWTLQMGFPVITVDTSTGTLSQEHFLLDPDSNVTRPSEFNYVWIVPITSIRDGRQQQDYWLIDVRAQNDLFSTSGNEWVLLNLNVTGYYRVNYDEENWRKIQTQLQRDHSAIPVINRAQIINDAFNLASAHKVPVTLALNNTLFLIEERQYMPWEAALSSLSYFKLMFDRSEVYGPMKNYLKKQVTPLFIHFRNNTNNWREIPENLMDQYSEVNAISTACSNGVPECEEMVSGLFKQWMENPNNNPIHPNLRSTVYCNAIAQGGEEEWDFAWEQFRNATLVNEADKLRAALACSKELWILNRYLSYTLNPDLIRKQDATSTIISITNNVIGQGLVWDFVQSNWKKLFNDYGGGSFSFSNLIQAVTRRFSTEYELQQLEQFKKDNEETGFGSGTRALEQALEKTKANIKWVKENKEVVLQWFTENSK

Row | Compound | pIC50 (Aminopeptidase N) | pIC50 [1]
1 | COC(=O)[C@@H]1C[C@@H](OC(=O)c2ccccc2)CN1S(=O)(=O)c1ccccc1 | 4.36 | 5.46
2 | COC(=O)[C@@H]1C[C@@H](OC(=O)c2ccccc2)CN1S(=O)(=O)c1ccc(C)cc1 | 4.61 | 5.49
3 | COC(=O)[C@@H]1C[C@@H](OC(=O)c2ccccc2)CN1S(C)(=O)=O | 4.27 | 5.28
4 | COC(=O)[C@@H]1C[C@@H](OC(=O)c2ccc(Cl)cc2)CN1S(=O)(=O)c1ccccc1 | 4.44 | 5.57
5 | COC(=O)[C@@H]1C[C@@H](OC(=O)c2ccc(Cl)cc2)CN1S(=O)(=O)c1ccc(C)cc1 | 4.29 | 5.66
6 | COC(=O)[C@@H]1C[C@@H](OS(=O)(=O)c2ccccc2)CN1S(C)(=O)=O | 4.55 | 6.15
7 | COC(=O)[C@@H]1C[C@@H](OS(=O)(=O)c2ccc(C)cc2)CN1S(=O)(=O)c1ccccc1 | 4.21 | 7.40
8 | COC(=O)[C@@H]1C[C@@H](OS(=O)(=O)c2ccccc2)CN1S(=O)(=O)c1ccc(C)cc1 | 4.13 | 7.30
9 | COC(=O)[C@@H]1C[C@@H](OS(=O)(=O)c2ccc(C)cc2)CN1S(C)(=O)=O | 4.16 | 6.70
10 | CS(=O)(=O)N1C[C@H](O)C[C@H]1C(=O)NO | 4.58 | 7.70
11 | COC(=O)[C@@H]1C[C@@H](OS(C)(=O)=O)CN1S(=O)(=O)c1ccc(C)cc1 | 4.38 | 6.70
12 | COC(=O)[C@@H]1C[C@@H](OS(=O)(=O)c2ccccc2)CN1S(=O)(=O)c1ccccc1 | 4.33 | 8.00
13 | COC(=O)[C@@H]1C[C@@H](OS(=O)(=O)c2ccc(C)cc2)CN1S(=O)(=O)c1ccc(C)cc1 | 3.99 | 8.15
14 | COC(=O)[C@@H]1C[C@@H](OC(=O)c2ccc(Cl)cc2)CN1S(C)(=O)=O | 4.32 | 5.82
15 | COC(=O)[C@@H]1C[C@@H](OC(=O)/C=C/c2ccccc2)CN1S(C)(=O)=O | 3.94 | 6.30
16 | COC(=O)[C@@H]1C[C@@H](OS(C)(=O)=O)CN1S(C)(=O)=O | 4.50 | 5.05
17 | Cc1ccc(S(=O)(=O)N2C[C@H](O)C[C@H]2C(=O)NO)cc1 | 4.66 | 8.70
18 | COC(=O)[C@@H]1C[C@@H](OC(=O)/C=C/c2ccccc2)CN1S(=O)(=O)c1ccccc1 | 3.87 | 7.05
19 | COC(=O)[C@@H]1C[C@@H](OS(C)(=O)=O)CN1S(=O)(=O)c1ccccc1 | 4.40 | 5.89
20 | COC(=O)[C@@H]1C[C@@H](OC(=O)/C=C/c2ccccc2)CN1S(=O)(=O)c1ccc(C)cc1 | 3.77 | 7.40
21 | O=C(NO)[C@@H]1C[C@@H](O)CN1S(=O)(=O)c1ccccc1 | 4.47 | 8.40
